# In ChEMBL document CHEMBL4118206, “Synthesis, characterization and cytotoxicity studies of 1,2,3-triazoles and 1,2,4-triazolo [1,5-a] pyrimidines in human breast cancer cells” (Bioorg Med Chem Lett, 2018):
# pIC50: −log10 of the molar value. Active and inactive are the calls of the source. No cut-off for these calls is given here.
# Experiments:
# [1] = target: Vascular endothelial growth factor receptor 1 (Homo sapiens) (UniProt P17948); experiment: Inhibition of VEGFR1 in human MCF7 cells assessed as downregulation of protein expression at 15 uM after 48 hrs by Western blot method relative to beta-actin; assay type: cell-based
# Chain of Vascular endothelial growth factor receptor 1 (Homo sapiens) (P17948 whole entry): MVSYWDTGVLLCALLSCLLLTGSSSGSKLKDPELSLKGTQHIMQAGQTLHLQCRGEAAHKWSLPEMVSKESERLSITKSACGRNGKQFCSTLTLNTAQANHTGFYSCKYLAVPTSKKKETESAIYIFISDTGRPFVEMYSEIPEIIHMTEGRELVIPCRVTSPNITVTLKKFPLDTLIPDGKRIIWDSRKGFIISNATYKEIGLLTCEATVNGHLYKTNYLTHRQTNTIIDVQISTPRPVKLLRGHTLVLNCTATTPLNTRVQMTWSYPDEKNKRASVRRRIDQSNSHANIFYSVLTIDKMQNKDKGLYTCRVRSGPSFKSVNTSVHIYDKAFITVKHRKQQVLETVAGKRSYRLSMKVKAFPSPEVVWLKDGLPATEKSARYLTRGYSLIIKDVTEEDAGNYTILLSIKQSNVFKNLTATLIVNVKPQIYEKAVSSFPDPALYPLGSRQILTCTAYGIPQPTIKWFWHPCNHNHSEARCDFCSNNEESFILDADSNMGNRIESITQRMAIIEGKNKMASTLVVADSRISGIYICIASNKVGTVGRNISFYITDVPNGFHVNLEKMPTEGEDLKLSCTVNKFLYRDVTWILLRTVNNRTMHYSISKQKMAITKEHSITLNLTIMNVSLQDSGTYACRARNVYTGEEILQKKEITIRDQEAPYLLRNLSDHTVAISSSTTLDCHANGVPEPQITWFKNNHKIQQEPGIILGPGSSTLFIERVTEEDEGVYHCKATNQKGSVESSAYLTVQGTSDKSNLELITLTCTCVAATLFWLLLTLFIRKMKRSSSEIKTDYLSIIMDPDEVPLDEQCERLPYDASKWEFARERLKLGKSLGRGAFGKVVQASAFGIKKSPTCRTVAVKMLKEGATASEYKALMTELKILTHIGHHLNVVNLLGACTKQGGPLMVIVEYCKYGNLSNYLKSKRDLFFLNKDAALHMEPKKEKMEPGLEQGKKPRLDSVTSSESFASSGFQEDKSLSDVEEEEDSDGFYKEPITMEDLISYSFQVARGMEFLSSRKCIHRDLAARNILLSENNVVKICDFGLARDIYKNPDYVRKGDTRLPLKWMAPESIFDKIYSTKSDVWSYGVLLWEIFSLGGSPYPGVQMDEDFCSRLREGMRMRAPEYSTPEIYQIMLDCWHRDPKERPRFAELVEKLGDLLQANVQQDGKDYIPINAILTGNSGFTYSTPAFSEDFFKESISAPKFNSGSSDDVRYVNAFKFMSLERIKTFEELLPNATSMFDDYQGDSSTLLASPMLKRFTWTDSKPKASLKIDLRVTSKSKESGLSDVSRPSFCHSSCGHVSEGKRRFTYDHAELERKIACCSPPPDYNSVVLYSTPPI
# How it was run: (§1)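 MCF7 cells were seeded at 300,000 per 6 cm dish in RPMI + 10% FBS and grown 24 h. They were then treated in RPMI + 2% FBS for 48 h, harvested and immunoblotted at 40 µg protein per lane. Blots were probed with primary antibodies against VEGFR1 and β-actin.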
# MCF7 [2] = experiment: Effect on beta-actin protein expression in human MCF7 cells at 5 to 15 uM after 48 hrs by Western blot method; assay type: ADME, cell-based; settings: mcf7, 48 h; how it was run: as §1
# [3] = target: Vascular endothelial growth factor receptor 1 (Homo sapiens) (UniProt P17948); experiment: Inhibition of VEGFR1 in human MCF7 cells assessed as downregulation of protein expression at 10 uM after 48 hrs by Western blot method relative to beta-actin; assay type: cell-based; how it was run: as §1
# [4] = target: Vascular endothelial growth factor receptor 1 (Homo sapiens) (UniProt P17948); experiment: Inhibition of VEGFR1 in human MCF7 cells assessed as downregulation of protein expression after 48 hrs by Western blot method; assay type: cell-based; how it was run: as §1
# MCF7 [5] = experiment: Cytotoxicity against human MCF7 cells assessed as cell growth inhibition after 72 hrs by alamar blue assay; assay type: functional, cell-based; settings: MCF7, 72 h
# [6] = target: Vascular endothelial growth factor receptor 1 (Homo sapiens) (UniProt P17948); experiment: Inhibition of VEGFR1 in human MCF7 cells assessed as downregulation of protein expression at 5 uM after 48 hrs by Western blot method relative to beta-actin; assay type: cell-based; how it was run: as §1
# BT-474 = experiment: Cytotoxicity against human BT474 cells assessed as cell growth inhibition after 72 hrs by alamar blue assay; assay type: functional, cell-based; settings: BT-474, 72 h
# MDA-MB-231 [7] = experiment: Cytotoxicity against human MDA-MB-231 cells assessed as cell growth inhibition after 72 hrs by alamar blue assay; assay type: functional, cell-based; settings: MDA-MB-231, 72 h
# MCF7 [8] = experiment: Cytotoxicity against human MCF7 cells assessed as cell growth inhibition at 25 uM after 72 hrs by alamar blue assay; assay type: functional, cell-based
# How it was run: (§2)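 MCF7 cells were seeded at 5000 per well. After 24 h they were exposed to 25 µM compound. Viability was read with AlamarBlue after a 4 h reagent incubation at 24, 48 and 72 h of treatment.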
# MDA-MB-231 [9] = experiment: Cytotoxicity against human MDA-MB-231 cells assessed as cell growth inhibition at 25 uM after 72 hrs by alamar blue assay; assay type: functional, cell-based
# [10] = target: Vascular endothelial growth factor receptor 1 (Homo sapiens) (UniProt P17948); experiment: Inhibition of VEGFR1 in human MCF7 cells assessed as downregulation of protein expression at 1 uM after 48 hrs by Western blot method relative to beta-actin; assay type: cell-based; how it was run: as §1
# [11] = target: Vascular endothelial growth factor receptor 1 (Homo sapiens) (UniProt P17948); experiment: Inhibition of VEGFR1 in human MCF7 cells assessed as downregulation of protein expression at 0.5 uM after 48 hrs by Western blot method relative to beta-actin; assay type: cell-based; how it was run: as §1
# [12] = target: Vascular endothelial growth factor receptor 1 (Homo sapiens) (UniProt P17948); experiment: Inhibition of VEGFR1 in human MCF7 cells assessed as downregulation of protein expression at 2 uM after 48 hrs by Western blot method relative to beta-actin; assay type: cell-based; how it was run: as §1
# MCF7 [13] = experiment: Cytotoxicity against human MCF7 cells assessed as cell growth inhibition at 25 uM by alamar blue assay; assay type: functional, cell-based; settings: TDE = time-dependent effect; how it was run: as §2
# Ishikawa = experiment: Cytotoxicity against human Ishikawa cells assessed as cell growth inhibition after 72 hrs by alamar blue assay; assay type: functional, cell-based
# MCF7 [14] = experiment: Effect on beta-actin protein expression in human MCF7 cells at 0.5 to 2 uM after 48 hrs by Western blot method; assay type: ADME, cell-based; settings: mcf7, 48 h; how it was run: as §1
Compound,pIC50 (MCF7 [5]),pIC50 (MDA-MB-231 [7]),growth inhibition (GI) (MCF7 [8]),growth inhibition (GI) (MDA-MB-231 [9]),also measured
c1ccc(-c2cn(-c3ccc(-c4cc5ccccc5s4)cc3)nn2)cc1,4.84,,,,fold change (FC) [1]: 0.63; Activity (MCF7 [2]): Non-Toxic; fold change (FC) [3]: 0.7; inhibition [4]: Dose-dependent effect; fold change (FC) [6]: 0.8; pIC50 (BT-474): > 4.30
Clc1ccccc1-c1ccc(-n2cc(-c3ccccc3)nn2)cc1,> 4.30,,,,
N#Cc1cncc(-c2ccc(-n3cc(-c4ccccc4)nn3)cc2)c1,> 4.30,,,,
Clc1ccccc1-c1ccn2ncnc2n1,< 4.00,< 4.00,inactive,inactive,
COc1ccc(F)cc1-c1ccc(-n2cc(-c3ccccc3)nn2)cc1,> 4.30,,,,
Cc1ccccc1-c1ccc(-n2cc(-c3ccccc3)nn2)cc1,> 4.30,,,,
N#Cc1cncc(-c2ccn3ncnc3n2)c1,,< 4.00,inactive,inactive,
Fc1ccc(Cl)cc1-c1ccc(-n2cc(-c3ccccc3)nn2)cc1,> 4.30,,,,
Fc1ccc(Cl)cc1-c1ccn2ncnc2n1,,< 4.00,inactive,inactive,
CS(=O)(=O)c1cccc(-c2ccc(-n3cc(-c4ccccc4)nn3)cc2)c1,> 4.30,,,,
COc1ccc(F)cc1-c1ccn2ncnc2n1,< 4.00,< 4.00,inactive,inactive,
c1ccc(-c2ccc(-n3cc(-c4ccccc4)nn3)cc2)cc1,> 4.30,,,,
Fc1ccc(-c2ccn3ncnc3n2)cn1,< 4.00,< 4.00,inactive,inactive,
c1ccc(-c2ccn3ncnc3n2)cc1,5.41,< 4.00,,inactive,
CCOc1cc(F)ccc1-c1ccn2ncnc2n1,4.03,4.30,inactive,inactive,
CCOc1cc(F)ccc1-c1ccc(-n2cc(-c3ccccc3)nn2)cc1,5.77,5.32,,,fold change (FC) [10]: 0.29; fold change (FC) [11]: 0.8; fold change (FC) [12]: 0.54; growth inhibition (GI) (MCF7 [13]): Tde; pIC50 (Ishikawa): 5.71; inhibition [4]: Dose-dependent effect; Activity (MCF7 [14]): Non-Toxic; pIC50 (BT-474): 5.39
Clc1ccccc1-c1ccccc1-c1ccn2ncnc2n1,< 4.00,< 4.00,inactive,inactive,
